The text below walks through data of ChEMBL document CHEMBL4613273, “Discovery of Aryl Formyl Piperidine Derivatives as Potent, Reversible, and Selective Monoacylglycerol Lipase Inhibitors” (J Med Chem, 2020).

The source made the active and inactive calls. The calls are words filed in the database; no cut-off is given here.

For data set [1], the target named is T1, Monoglyceride lipase (Homo sapiens) (UniProt Q99685).
T1 sequence (whole entry): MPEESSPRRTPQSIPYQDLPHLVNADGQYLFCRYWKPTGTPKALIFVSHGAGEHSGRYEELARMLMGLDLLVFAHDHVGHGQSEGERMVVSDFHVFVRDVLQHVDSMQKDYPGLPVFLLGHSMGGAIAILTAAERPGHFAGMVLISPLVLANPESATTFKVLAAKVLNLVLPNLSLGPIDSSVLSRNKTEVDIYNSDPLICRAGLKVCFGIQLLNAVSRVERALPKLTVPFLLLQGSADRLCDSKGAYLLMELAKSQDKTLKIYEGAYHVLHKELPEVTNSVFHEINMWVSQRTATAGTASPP
Nature of the data set: Reversible inhibition of human recombinant MAGL pre-incubated for up to 60 mins before MAGL substrate addition and further incubated for 10 mins. A digest of the protocol: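 The inhibitor was preincubated with MAGL for 0, 30 or 60 min before substrate was added to start the reaction. IC50 (nM) was determined at each preincubation time, from 3 independent experiments.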

Data set [2] has as its target T2, Fatty-acid amide hydrolase 1 (Homo sapiens, UniProt O00519).
T2 sequence (O00519 whole entry): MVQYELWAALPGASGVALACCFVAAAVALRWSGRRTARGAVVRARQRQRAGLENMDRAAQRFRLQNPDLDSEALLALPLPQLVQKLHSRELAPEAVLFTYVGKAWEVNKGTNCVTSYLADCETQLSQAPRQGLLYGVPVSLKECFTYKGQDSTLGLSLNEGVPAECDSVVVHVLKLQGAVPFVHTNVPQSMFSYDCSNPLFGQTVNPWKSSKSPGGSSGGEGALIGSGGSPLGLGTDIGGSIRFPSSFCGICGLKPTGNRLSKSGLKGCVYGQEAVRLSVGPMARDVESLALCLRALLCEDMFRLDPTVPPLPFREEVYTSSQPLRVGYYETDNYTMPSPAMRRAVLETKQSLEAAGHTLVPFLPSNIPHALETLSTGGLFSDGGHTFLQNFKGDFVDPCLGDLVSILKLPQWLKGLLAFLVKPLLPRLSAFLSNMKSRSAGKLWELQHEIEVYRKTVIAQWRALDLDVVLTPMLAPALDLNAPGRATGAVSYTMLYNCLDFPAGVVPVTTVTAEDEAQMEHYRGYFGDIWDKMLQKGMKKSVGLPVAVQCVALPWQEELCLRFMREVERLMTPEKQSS
Nature of the data set: Inhibition of human recombinant FAAH pre-incubated for 5 mins before substrate addition and further incubated for 30 mins by fluorescence assay.

The target in data set [3] is T3, Fatty-acid amide hydrolase 1 (Homo sapiens) (UniProt O00519).
T3 sequence (whole entry): T2 sequence (O00519 whole entry)
Nature of the data set: Inhibition of human recombinant FAAH at 100 uM pre-incubated for 5 mins before substrate addition and further incubated for 30 mins by fluorescence assay relative to control.

The nature of data set [4]: Stability in rat liver microsomes assessed as parent compound remaining level at 100 uM pre-incubated for 5 mins before NADPH addition and measured after 60 mins by UPLC-MS/MS analysis. Type of data set: ADME, Microsome. Conditions: read-out: Stability. The method, boiled down: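 Liver microsomes from human, mouse and rat were incubated with the compound. Remaining parent compound was followed at several time points up to 60 min and expressed as percent remaining.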
A general note: Liver microsomes are vesicles of endoplasmic reticulum, rich in cytochrome P450 enzymes.

The nature of data set [5]: Growth inhibition of mouse L929 cells at 20 uM incubated for 24 to 72 hrs relative to control. Type of data set: cell-based. Conditions: read-out: GI. The method, boiled down: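 Mouse fibroblast L929 cells were exposed to the compound, including 20 μM, for 24, 48 and 72 h. Growth inhibition was read against control, from 3 independent experiments.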
Data set [6] is described as follows: AUC (0 to t) in Sprague-Dawley rat plasma at 10 mg/kg, iv measured over 1 to 300 mins post dose by LC-MS/MS analysis. The conditions noted are these: in vivo. In kind it is ADME, organism-based.
Data set [7] is described as follows: AUC (0 to infinity) in Sprague-Dawley rat plasma at 10 mg/kg, iv measured over 1 to 300 mins post dose by LC-MS/MS analysis. Type of data set: ADME, organism-based. Further details: dose 10 mg/kg, time infinity, route intravenous. Conditions: in vivo.
A short description of data set [8]: Bioavailability (0 to t) in Sprague-Dawley rat plasma at 10 mg/kg, ig measured over 1 to 300 mins post dose by LC-MS/MS analysis. In kind it is ADME, organism-based. The conditions noted are these: po.
Data set [9] can be described thus: Protein binding in rat plasma at 20 to 500 ng/mL by ultracentrifugation assay. Type of data set: ADME, cell-free. Conditions: read-out: PPB (converted). A digest of the protocol: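 Binding to rat plasma proteins was measured by ultracentrifugation across 20–500 ng/mL of compound.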
In data set [10] the test system is Mus musculus. Nature of the data set: Antidepressant activity in ICR mouse model of reserpine-induced depression assessed as reduction in finger contact at 4 to 16 mg/kg, sc for 6 days followed by reserpine injection 2 hrs after last compound dose and measured after 2 hrs. Type of data set: functional, organism-based. The method, boiled down:
(§1)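 In mice, depression was induced with reserpine 4 mg/kg, and the compound was given s.c. at 4, 8 or 16 mg/kg. Controls received phosphate buffer alone. Awakening, finger contact, fear, head touch, autonomous movement, straight and eyelid closure were scored. Data are mean ± SD of 3 independent experiments.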

The test system of data set [11] is Mus musculus. Nature of the data set: Antidepressant activity in ICR mouse model of reserpine-induced depression assessed as reduction in head touch at 4 to 16 mg/kg, sc for 6 days followed by reserpine injection 2 hrs after last compound dose and measured after 2 hrs. Type of data set: functional, organism-based. A digest of the protocol:
as §1

In data set [12] the test system is Mus musculus. Nature of the data set: Antidepressant activity in ICR mouse model of reserpine-induced depression assessed as reduction in eyelid closure at 4 to 16 mg/kg, sc for 6 days followed by reserpine injection 2 hrs after last compound dose and measured after 2 hrs. In kind it is functional, organism-based. The method, boiled down: as §1
Data set [13] has as its system Mus musculus. Nature of the data set: Antidepressant activity in ICR mouse model of reserpine-induced depression assessed as immobility time at 5 mg/kg, ig by forced swim test (reference value: 136.84 +/- 46.69 secs). In kind it is functional.
A short description of data set [14]: Tmax in Sprague-Dawley rat brain at 10 mg/kg, ig measured over 5 to 720 mins post dose by LC-MS/MS analysis.
Data set [15] can be described thus: Cmax in Sprague-Dawley rat brain at 10 mg/kg, ig measured over 5 to 720 mins post dose by LC-MS/MS analysis.
Data set [16] is described as follows: AUC (0 to infinity) in Sprague-Dawley rat brain at 10 mg/kg, ig measured over 5 to 720 mins post dose by LC-MS/MS analysis. Conditions: in vivo.

With `O=C(Nc1cccc(Cl)c1)C1CCN(C(=O)c2ccc3ccccc3c2)CC1`, in data set [1], the inhibition entry is “Active”. Further, in [2], the IC50 was above 100 µM. In data set [3], the inhibition was found to be 41.3%. For the same molecule, in data set [4], the remaining at 1 h, 100 µM came to 17.3%. For the same molecule, the inhibition at 20 µM in [5] stood at 8.6%. The molecule also displayed an AUCt in data set [6] of 80893 µg·min/L. Further, the AUC in data set [7] turned out to be 82362.19 µg·min/L; in data set [16] it was 3720.04 µg·min/L. For the same molecule, the bioavailability in [8] came out at 12.2%. The fraction unbound in data set [9] was 0.229. The result in data set [10], in [11] and in [12] was Active. Also, in data set [13], the Time is recorded as 89.38 s. In data set [14], the Tmax is 40 min. Further, the peak level in [15] (Cmax) was 16.6 ng/mL.

Broadly, the IC50 is the concentration that gives 50% inhibition. As a reminder, the AUC is the area under the concentration-time curve, a measure of exposure. High values mean more exposure, low ones less exposure. Broadly, the bioavailability is dose-corrected exposure relative to a reference, in per cent. A higher bioavailability goes with good availability. The term Tmax denotes the time from dosing to the highest level. As usually defined, the Cmax is the peak of the concentration-time curve.
